# Data from ChEMBL document CHEMBL4513216, “Probing the Open Global Health Chemical Diversity Library for Multistage-Active Starting Points for Next-Generation Antimalarials” (ACS Infect Dis, 2020).
# Assay: Toxicity liver stage against HepG2, at 10uM
# Format: cell-based
# Design: test concentration 10 uM, cell line HepG2-A16-CD81EGFP
# Details: human, HepG2-A16-CD81EGFP cells; read-out: INHIBITION
# Procedure, shortened: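 Uninfected HepG2-A16-CD81EGFP cells, 3 × 10^3 per well, 1536-well, plated on prespotted compound at 10 μM final, parasite-free screening media added to match infected plates; puromycin 10 μM positive, DMSO 0.5% negative; run in parallel with 48 h PbLuc assay at 37 °C, 5% CO2; viability by CellTiter-Glo luminescence, normalized to controls.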
row,SMILES,cytotoxicity at 10 µM
1,COc1cccc(C(=O)NCC(O)c2cccs2)c1 (stereo unspecified),-22.4%
2,CC(=O)c1ccc(Nc2nc(N)nc3c2nc(C)n3C)cc1,-8.23%
3,O=C(c1cc(-c2cccs2)cs1)N1CCOCC1,5.01%
4,N#Cc1cnn(C(=O)COc2ccccc2F)c1N,2.92%
5,COc1ccc(-n2cc(CNC(=O)c3cc[nH]n3)nn2)cc1,-4.71%
6,CC1CCN(C(=O)CCN2Cc3ccccc3C[C@H]2C(N)=O)C1 (stereo partly specified),-3.11%
7,COC(=O)C1CN(Cc2ccn(-c3ccc(F)cc3)n2)CCO1 (stereo unspecified),-8.51%
8,CC(C)(C)c1noc(CCC(=O)N2CCNC(=O)C2)n1,-4.96%
9,CCN(CC(=O)NC)C(=O)c1csc(Cc2ccccc2)n1,-5.66%
10,CC(C)(C)c1noc(CCCC(=O)N2CCNC(=O)CC2)n1,-7.49%
11,Cc1noc(CCCC(=O)N2CCNC(=O)C2)n1,-4.62%
12,CC(C)C1C(=O)NCCN1C(=O)CCCc1nc(C(C)(C)C)no1 (stereo unspecified),-3.53%
13,Cc1nc(C(NS(=O)(=O)N(C)C)c2ccccc2F)no1 (stereo unspecified),-2.09%
14,COc1cccc(-c2cc(NCc3nc(C)cs3)n(C)n2)c1,-0.717%
15,COC(=O)c1ccc(NC2CCN(CC(F)(F)F)C2=O)cc1C (stereo unspecified),2.79%
16,CCc1nc(CN2CCCN(C(=O)c3ccccc3)CC2)cs1,7.41%
17,Cc1nn(-c2ccccc2)c(C)c1CNC(=O)NC1CC1,7.59%
18,Cc1nc2n(n1)CC(NCc1c(Cl)ccc3cccnc13)CC2 (stereo unspecified),0.0383%
19,Cc1noc(CCNC(=O)NCC(=O)NCc2ccccc2)n1,5.24%
20,O=C(NCCN1CCOCC1)NCc1ccc(-n2cccn2)cc1,-6.4%
21,Cc1nnc(NCC(c2ccco2)N(C)C)c(C#N)c1C (stereo unspecified),-3.01%

row,SMILES,cytotoxicity at 10 µM
1,Cc1noc(C)c1C(=O)NCCN1CCN(S(C)(=O)=O)CC1,-12.4%
2,Cc1nn(CN(CC(C)C)C2CC2)c(=O)c2noc(C)c12,-3.39%
3,O=C(NCC(O)COc1cccc(F)c1)c1ccoc1 (stereo unspecified),-2.56%
4,CC(C)c1nnc2n1CCN(Cc1csc(-c3cnn(C)c3)n1)C2,-2.17%
5,CCN(C(=O)c1cnc(-c2ccc3c(c2)OCO3)s1)C1CC1,-0.839%
6,O=C(Nc1ccnc2ccnn12)c1ccc(NC2CC2)nc1,5.14%
7,Cc1cccc(C(=O)Nc2ccc(OC3CCOCC3)c(C)c2)n1,-8.99%
8,Cc1nc(CNc2ncc(Br)cn2)n[nH]1,-3.47%
9,O=C(Nc1ccc2c(c1)OC1(CCCC1)O2)c1ccc(=O)[nH]n1,0.887%
10,CCN1CCN(CC(O)c2cc(Cl)ccc2Cl)CC1 (stereo unspecified),0.388%
11,Cc1cc(CS(=O)(=O)NC2CCCc3ccccc32)on1 (stereo unspecified),-1.57%
12,CC(C)NC(=O)Nc1ccc(-c2nc(C(C)C)no2)cc1,-8.56%
13,CC(C)c1noc(-c2ccc(NC(=O)NCC(O)C(C)C)cc2)n1 (stereo unspecified),-7.03%
14,Cc1c(C(=O)NCCC(=O)N2CCCC2)oc2c(F)cccc12,5.87%
15,CN(C(=O)Cc1ccc2c(c1)OCCO2)C1CCCC1,9.66%
16,O=C1CCC(c2ccccc2)(c2ccccc2)CN1CCO,2.94%
17,Cc1cc(C(=O)N2CCCC(Cn3cc(C4CC4)nn3)C2)nc(C)n1 (stereo unspecified),-0.916%
18,Cc1ncsc1CN1CC2(CCCC2)CC1=O,-0.369%
19,CC[C@@H](NC(C)=O)C(=O)NCc1cccnc1Oc1ccccc1OC,-3.06%
20,Cc1ccnc(NCc2cn3c(C)csc3n2)n1,-5.66%
21,COc1ccccc1OCc1cc(C(=O)N2CCOCC2CO)n[nH]1 (stereo unspecified),-3.94%

row,SMILES,cytotoxicity at 10 µM
1,COC1CCCOC12CCN(C(=O)NCCc1cccs1)CC2 (stereo unspecified),1.03%
2,CC(=O)N[C@H]1CCN(C(=O)c2cc(Cn3cnc4ccccc43)[nH]n2)C1,-1.91%
3,CCc1ccc(-c2cn3c(C(=O)N[C@H](C(N)=O)[C@@H](C)O)csc3n2)cc1,7.69%
4,CCNc1ccnc(-c2ccnc3c2ccn3C)n1,11.2%
5,FC(F)(F)CCc1ncnn1-c1ccc2c(c1)OCO2,-3.55%
6,COc1cc2c(cc1C(=O)N1CC(c3ccncc3)C1)CCC2,0.545%
7,Fc1ccccc1CC1CCN(Cc2nccs2)CC1,-6.92%
8,CC(C)Cc1cc(C(=O)NC(C)(CO)CO)n(C)n1,6.57%
9,Cc1nnsc1CNC(=O)Nc1cccc(N2CCN(C)C2=O)c1,-3.97%
10,Cc1cc(C)nc(CNC(=O)C(c2cccnc2)N2CCOCC2)n1 (stereo unspecified),-1.43%
11,Cc1c(C(=O)NC2CCCC2)nnn1-c1ccccc1,11.4%
12,CN(C)S(=O)(=O)N(C)C(c1cccc(F)c1)c1ccccn1 (stereo unspecified),3.22%
13,CCN(Cc1ccccc1)C(=O)CN1CCOC(Cn2cncn2)C1 (stereo unspecified),-6.31%
14,NC(=O)CS(=O)(=O)Cc1cc(Cl)c2c(c1)OCCCO2,-0.463%
15,Cc1ccc2cc(C(=O)N3CCCC3Cn3cccn3)[nH]c2c1 (stereo unspecified),-7.39%
16,O=C(OCC1CCCN1)c1cccc(NC(=O)c2ccco2)c1 (stereo unspecified),-6.66%
17,CN1[C@@H]2CC[C@H]1CN(C(=O)c1nnc3n1CCCC3)CC2,-10.6%
18,CCCN1C[C@@H]2CC[C@H]1CN(C(=O)Cn1c(C)cc(C)nc1=O)C2,-4.57%
19,Cc1c(C)c2c(c(C)c1O)CC[C@](C)(C(=O)O)O2 [(R)-TROLOX],-1.69%
